Three compounds from publication PMC8092417 (Anti-cancer drugs, 2020) can be followed below.

Assay [1] has as its system MDA-MB-231 cells. The experiment in a line: Ki-67 immunofluorescence staining for proliferation. It is filed as cell-based, human. The note with it: MDA-MB-231, 1 μM, 72 hours.
Assay [2] concerns TU-BcX-4IC explants. The experiment in a line: Western blot of treated PDX tumor explants. The assay is classed as cell-based, human. The note with it: 24 hours. A general note: Immunoblotting shows a protein as a band on a membrane.
In assay [3] the test system is TU-BcX-4IC cells. As to the kind of experiment: qRT-PCR of epithelial and mesenchymal genes. It is filed as cell-based, human. The note with it: 1 μM, 72 hours. In a few lines:
(§1)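 Cells were treated 72 h with test compound (1 μM) or DMSO. Total RNA was column-isolated and checked for quantity and quality by absorbance (260, 280 nm). Then 2 μg total RNA was reverse-transcribed and gene expression measured by qRT-PCR.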

In assay [4] the test system is BT-549 cells. As to the kind of experiment: qRT-PCR of epithelial and mesenchymal genes. The note with it: BT-549, 1 μM, 72 hours. The assay is classed as cell-based, human. The gist of the method: as §1
(In qPCR the cycle at which signal appears reflects the starting amount.)

The test system of assay [5] is MDA-MB-231 M2 spheres. The experiment in a line: Mammosphere formation and area quantification. The assay is classed as cell-based, human. The note with it: MDA-MB-231, 7 days treatment. The gist of the method: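 MDA-MB-231 cells were seeded at 1,000/well in low-attachment wells in serum-free F12/DMEM plus B-27 and allowed 24 h to form spheres. Spheres were then treated with test compound or DMSO for one week, re-dosed every three days. Imaging was at 40X or 100X. Sphere length and width were measured, area was calculated, and values were compared with DMSO controls.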

Assay [6] has as its target LOK (Homo sapiens, UniProt O94804). As to the kind of experiment: Kinase inhibition assay. It is filed as biochemical. The note with it: 1 μM.
The test system of assay [7] is BT549 cells. The experiment in a line: Transwell migration assay. It is filed as cell-based, human. The note with it: BT549, pretreated 1 μM 72 hours, 24 hours migration. In a few lines: (§2)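 Cells were pretreated 72 h with test compound (1 μM) or DMSO, and viable cells were then seeded into transwell chambers for 24 h. Non-migrated cells were removed. Migrated cells were fixed, crystal violet-stained, imaged by brightfield and counted. Counts were normalized to DMSO per cell line; triplicate experiments.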

Assay [8] addresses MINK (Homo sapiens, UniProt Q8N4C8). The experiment in a line: Kinase inhibition assay. It is filed as biochemical. The note with it: 1 μM.
Assay [9] concerns the target T1, NEK2 (Homo sapiens, UniProt P51955).
T1 sequence (P51955 1-445): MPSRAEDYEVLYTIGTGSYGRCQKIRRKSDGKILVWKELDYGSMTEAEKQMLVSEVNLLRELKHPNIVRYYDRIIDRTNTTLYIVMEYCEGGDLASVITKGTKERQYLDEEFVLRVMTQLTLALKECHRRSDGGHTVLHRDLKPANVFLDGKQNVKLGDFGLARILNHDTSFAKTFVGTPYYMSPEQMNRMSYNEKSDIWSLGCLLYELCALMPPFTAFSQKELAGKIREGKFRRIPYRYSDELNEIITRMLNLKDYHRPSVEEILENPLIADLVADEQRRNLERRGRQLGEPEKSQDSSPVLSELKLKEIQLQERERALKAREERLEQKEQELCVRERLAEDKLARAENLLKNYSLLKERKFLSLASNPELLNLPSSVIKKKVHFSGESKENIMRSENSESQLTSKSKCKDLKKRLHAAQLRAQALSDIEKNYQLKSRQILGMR
As to the kind of experiment: Kinase inhibition assay. The assay is classed as biochemical. The note with it: 1 μM.

Assay [10] deals with MDA-MB-231 cells. The experiment in a line: qRT-PCR of epithelial and mesenchymal genes. It is filed as cell-based, human. The note with it: MDA-MB-231, 1 μM, 72 hours. The gist of the method: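 MDA-MB-231 cells in 5% charcoal-stripped DMEM were pre-exposed for 72 h to test compound (1 μM) or DMSO. RNA was then isolated and gene expression measured by quantitative real-time PCR.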

Assay [11] deals with HIPK4 (Homo sapiens, UniProt Q8NE63). The experiment in a line: Kinase inhibition assay. The assay is classed as biochemical. The note with it: 1 μM.
Chain of HIPK4 (Q8NE63 whole entry): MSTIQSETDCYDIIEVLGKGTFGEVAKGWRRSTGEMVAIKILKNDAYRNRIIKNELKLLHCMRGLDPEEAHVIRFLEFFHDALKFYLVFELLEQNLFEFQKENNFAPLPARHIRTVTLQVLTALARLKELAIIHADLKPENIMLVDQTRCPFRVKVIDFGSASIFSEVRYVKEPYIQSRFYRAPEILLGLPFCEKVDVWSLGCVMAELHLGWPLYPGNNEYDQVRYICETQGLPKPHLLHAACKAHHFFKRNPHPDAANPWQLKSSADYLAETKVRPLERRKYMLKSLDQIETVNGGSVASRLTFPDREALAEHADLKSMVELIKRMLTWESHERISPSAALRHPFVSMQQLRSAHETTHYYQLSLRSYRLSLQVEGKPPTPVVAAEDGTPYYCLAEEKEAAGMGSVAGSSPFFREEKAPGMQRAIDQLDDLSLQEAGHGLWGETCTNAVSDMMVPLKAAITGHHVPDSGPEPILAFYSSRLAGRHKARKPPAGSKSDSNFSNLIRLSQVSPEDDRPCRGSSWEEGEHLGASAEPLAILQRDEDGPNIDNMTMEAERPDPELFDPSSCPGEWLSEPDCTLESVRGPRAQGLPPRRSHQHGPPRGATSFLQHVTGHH
The test system of assay [12] is MDA-MB-231 cells. The experiment in a line: Crystal violet staining, cells remaining / viability dose-response. It is filed as cell-based, human. In a few lines: (§3)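 Cells were plated at 5,000/well in 5% charcoal-stripped DMEM for 48 h, then exposed to test compound or DMSO vehicle for 72 h at 37 °C, 5% CO2. They were fixed with glutaraldehyde for 20 min and stained for 20 min with 0.1% crystal violet in 90% methanol. After overnight drying, cells were lysed in 33% acetic acid and read at 620 nm. Signal was normalized to DMSO and plotted as dose-response.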

In assay [13] the test system is TU-BcX-49S cells. As to the kind of experiment: qRT-PCR of epithelial and mesenchymal genes. The assay is classed as cell-based, human.
The subject of assay [14] is TU-BcX-4IC M2 spheres. As to the kind of experiment: Mammosphere formation and area quantification. It is filed as cell-based, human. The note with it: 7 days treatment. The gist of the method:
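Cells were plated at 1,000/well in low-attachment plates in serum-free F12/DMEM with B-27 and left 24 h to form spheres. Spheres were then exposed to test compound or DMSO for one week, re-dosed every three days. Spheres were imaged at 40X or 100X, and length and width were measured to calculate area, which was compared with DMSO controls.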

Assay [15] has as its system TU-BcX-4IC cells. The experiment in a line: Transwell migration assay. It is filed as cell-based, human. The note with it: pretreated 1 μM 72 hours, 24 hours migration. The gist of the method: as §2
Assay [16] deals with BT-549 cells. The experiment in a line: Crystal violet staining, cells remaining / viability dose-response. It is filed as cell-based, human. The gist of the method:
as §3

Assay [17] has as its system TU-BcX-4IC cells. The experiment in a line: Crystal violet staining, cells remaining / viability dose-response. The note with it: 1 μM, 72 hours. The assay is classed as cell-based, human.
Assay [18] addresses MST2 (Homo sapiens, UniProt Q13188). The experiment in a line: Kinase inhibition assay. The assay is classed as biochemical. The note with it: 1 μM.

Chain of MST2 (Q13188 whole entry): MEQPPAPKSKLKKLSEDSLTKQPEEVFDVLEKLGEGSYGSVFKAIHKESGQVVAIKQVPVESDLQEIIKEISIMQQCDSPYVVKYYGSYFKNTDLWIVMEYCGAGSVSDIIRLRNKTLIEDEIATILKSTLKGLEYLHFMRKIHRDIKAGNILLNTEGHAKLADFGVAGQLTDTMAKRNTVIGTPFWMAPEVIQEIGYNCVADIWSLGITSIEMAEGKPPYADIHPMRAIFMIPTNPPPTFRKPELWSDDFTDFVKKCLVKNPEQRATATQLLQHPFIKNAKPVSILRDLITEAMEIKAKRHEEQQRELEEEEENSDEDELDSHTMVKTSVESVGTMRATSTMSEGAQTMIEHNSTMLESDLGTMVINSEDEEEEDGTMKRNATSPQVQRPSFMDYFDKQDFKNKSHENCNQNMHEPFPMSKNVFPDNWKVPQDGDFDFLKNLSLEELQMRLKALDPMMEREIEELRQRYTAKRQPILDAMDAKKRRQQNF
Chain of MINK (Q8N4C8 whole entry): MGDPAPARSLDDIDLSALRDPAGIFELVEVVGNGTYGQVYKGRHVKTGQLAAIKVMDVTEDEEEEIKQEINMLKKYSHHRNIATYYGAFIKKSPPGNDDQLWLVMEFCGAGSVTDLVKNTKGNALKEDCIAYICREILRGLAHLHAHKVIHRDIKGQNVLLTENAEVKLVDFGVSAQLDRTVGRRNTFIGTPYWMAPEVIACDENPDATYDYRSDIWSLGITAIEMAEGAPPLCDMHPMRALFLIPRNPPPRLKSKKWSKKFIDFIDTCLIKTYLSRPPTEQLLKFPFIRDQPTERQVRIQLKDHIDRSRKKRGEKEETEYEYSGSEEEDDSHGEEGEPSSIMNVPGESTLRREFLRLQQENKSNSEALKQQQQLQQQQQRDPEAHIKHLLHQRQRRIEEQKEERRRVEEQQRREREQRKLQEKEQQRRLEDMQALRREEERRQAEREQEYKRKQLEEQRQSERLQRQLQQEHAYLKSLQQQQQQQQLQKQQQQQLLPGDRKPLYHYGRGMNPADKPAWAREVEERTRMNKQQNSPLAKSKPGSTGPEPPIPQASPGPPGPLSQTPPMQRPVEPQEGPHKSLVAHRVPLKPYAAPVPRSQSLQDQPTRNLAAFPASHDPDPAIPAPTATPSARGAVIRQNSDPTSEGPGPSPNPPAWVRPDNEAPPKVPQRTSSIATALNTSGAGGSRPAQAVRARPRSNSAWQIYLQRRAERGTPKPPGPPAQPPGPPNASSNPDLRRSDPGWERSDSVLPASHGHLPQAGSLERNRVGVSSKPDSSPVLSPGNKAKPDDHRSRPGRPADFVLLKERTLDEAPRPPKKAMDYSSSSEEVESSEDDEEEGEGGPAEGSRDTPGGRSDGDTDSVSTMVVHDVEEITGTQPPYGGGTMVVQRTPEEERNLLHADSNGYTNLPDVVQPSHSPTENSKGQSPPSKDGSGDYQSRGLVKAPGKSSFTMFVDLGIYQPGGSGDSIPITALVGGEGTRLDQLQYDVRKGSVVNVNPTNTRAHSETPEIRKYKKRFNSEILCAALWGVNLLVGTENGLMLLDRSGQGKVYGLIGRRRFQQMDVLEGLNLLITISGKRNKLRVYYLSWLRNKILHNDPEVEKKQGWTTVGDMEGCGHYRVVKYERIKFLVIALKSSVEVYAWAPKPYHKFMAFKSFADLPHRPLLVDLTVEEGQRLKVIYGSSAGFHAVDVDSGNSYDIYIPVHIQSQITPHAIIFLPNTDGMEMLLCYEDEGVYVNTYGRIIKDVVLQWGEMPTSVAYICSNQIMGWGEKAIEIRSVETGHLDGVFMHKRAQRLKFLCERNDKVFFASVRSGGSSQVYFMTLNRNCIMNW
Chain of LOK (O94804 whole entry): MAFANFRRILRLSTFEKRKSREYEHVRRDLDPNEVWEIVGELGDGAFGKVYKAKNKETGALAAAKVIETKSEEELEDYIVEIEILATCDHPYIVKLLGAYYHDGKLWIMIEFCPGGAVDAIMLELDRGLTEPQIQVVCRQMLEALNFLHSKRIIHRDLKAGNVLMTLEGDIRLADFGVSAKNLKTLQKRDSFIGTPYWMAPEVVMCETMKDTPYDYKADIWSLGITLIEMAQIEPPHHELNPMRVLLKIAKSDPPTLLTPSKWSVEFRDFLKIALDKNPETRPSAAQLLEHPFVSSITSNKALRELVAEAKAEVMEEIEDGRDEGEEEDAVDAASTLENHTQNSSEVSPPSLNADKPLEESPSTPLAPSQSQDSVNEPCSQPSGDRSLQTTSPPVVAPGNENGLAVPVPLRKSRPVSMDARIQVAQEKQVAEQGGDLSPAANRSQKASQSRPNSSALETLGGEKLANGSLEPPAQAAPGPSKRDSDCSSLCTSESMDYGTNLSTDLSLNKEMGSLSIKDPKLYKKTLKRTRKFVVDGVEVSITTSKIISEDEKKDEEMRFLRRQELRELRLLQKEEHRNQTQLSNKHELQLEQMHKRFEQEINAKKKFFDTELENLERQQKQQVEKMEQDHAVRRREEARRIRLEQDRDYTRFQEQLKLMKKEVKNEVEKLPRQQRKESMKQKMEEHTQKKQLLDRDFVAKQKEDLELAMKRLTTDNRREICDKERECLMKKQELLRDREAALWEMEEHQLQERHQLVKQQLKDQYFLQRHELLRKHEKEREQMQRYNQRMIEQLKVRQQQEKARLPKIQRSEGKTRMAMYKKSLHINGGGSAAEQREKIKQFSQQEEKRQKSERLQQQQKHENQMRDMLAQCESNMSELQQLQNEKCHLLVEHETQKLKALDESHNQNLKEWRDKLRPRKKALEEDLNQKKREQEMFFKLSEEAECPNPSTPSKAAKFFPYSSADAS

Take `CC[C@@H]1C(=O)N(C)c2cnc(Nc3ccc(C(=O)NC4CCN(C)CC4)cc3OC)nc2N1C1CCCC1` [BI2536]: the “Ki-67 positive cells (cell proliferation)” value in [1] is “significantly reduced the number of Ki-67 positive cells”.

Take `CC[C@@H]1C(=O)N(C)c2cnc(Nc3ccc(C(=O)N[C@H]4CC[C@H](N5CCN(CC6CC6)CC5)CC4)cc3OC)nc2N1C(C)C` [BI6727]: in assay [2], the MMP9 protein expression result is “suppressed the mesenchymal markers ZEB1 and MMP9 expression”; the ZEB1 protein expression result was “suppressed the mesenchymal markers ZEB1 and MMP9 expression”.

Regarding `COc1cc2ncn(-c3cc(OCc4sccc4Cl)c(C(N)=O)s3)c2cc1OC` [GSK448459A], the “MMP9 mRNA expression” value in assay [3] is “Neither GSK346294A nor GSK448459A affected MMP9 expression”; in assay [4], “Neither GSK346294A nor GSK448459A affected MMP9 expression”; in assay [10], “significantly downregulated MMP9 expression”. The results for the “ZEB1 mRNA expression” value in assay [3] and in [10] were “suppressed ZEB1 expression in TU-BcX-4IC cells albeit not significantly” and “significantly increased ZEB1 expression”, respectively. Also, the “cFOS mRNA expression” value is given as “suppressive effects in all three TNBC cell lines, although not significantly” in [3]; “suppressive effects in all three TNBC cell lines, although not significantly” in assay [4]; “suppressive effects in all three TNBC cell lines, although not significantly” in assay [10]; “Neither GSK346294A nor GSK448459A suppressed cFOS mRNA expression” in assay [13]. The “CDH1 mRNA expression” value in assay [4] is “significantly reduced CDH1 mRNA expression”. Further, the “SNAI1 mRNA expression” value in assay [4] is given as “increased SNAI1 expression in BT-549 cells significantly”; in assay [10], “significantly decreased SNAI1 expression”. Further, the Sphere area entry in assay [5] is listed as “significantly increased sphere area”. For the same compound, the “Binding activity to LOK” value in assay [6] was determined as 99.1%. In addition, in [1], the “Ki-67 positive cells (cell proliferation)” value was “decreased Ki-67 positive cells”. In addition, the Transwell cell migration entry in [7] and in [15] was “most suppressive effects on cell migration” each time. Also, the “Binding activity against MINK” value in [8] is “significant binding activity”. Besides, the “Binding activity against NEK2” value in [9] was “significant binding activity”. In addition, the “Binding activity to NEK2” value in assay [9] is 97.1%. Further, in [11], the “Binding activity against HIPK4” value is on record as “significant binding activity”. Also, the IC50 in [12] (Homo sapiens, MDA-MB-231, 72 h, read-out: IC-50, number of cells remaining) was determined as 50 µM; in assay [16] (Homo sapiens, BT-549, 72 h, read-out: IC-50, number of cells remaining), 7.5 µM. Also, the “Number of cells remaining compared to DMSO controls” value was “increased number of cells remaining” in assay [12] (MDA-MB-231, 1 μM, 72 hours); “increased number of cells remaining” in assay [16] (BT-549, 1 μM, 72 hours); “increased number of cells remaining” in assay [17]. Besides, the “Mammosphere formation (sphere area)” value in assay [14] is “significantly suppressed mammosphere formation”. The MMP9 protein expression result in [2] was “did not suppress MMP9 and ZEB1 protein expressions”. In [2], the ZEB1 protein expression entry is “did not suppress MMP9 and ZEB1 protein expressions”. The “Binding activity against MST2” value in assay [18] is “significant binding activity”.
